Reference: ChEMBL document CHEMBL4177662, “Phosphamide-containing diphenylpyrimidine analogues (PA-DPPYs) as potent focal adhesion kinase (FAK) inhibitors with enhanced activity against pancreatic cancer cell lines” (Bioorg Med Chem, 2017)

Tests used:
[1] = test system: PANC-1; assay: Antiproliferative activity against human PANC1 cells after 72 hrs by MTT assay; format: functional, cell-based; conditions: PANC-1, 72 h
Outline: (§1)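 Cells grown in DMEM with 10% FBS and 1% penicillin-streptomycin at 37 °C, 5% CO2. Seeded at 4,000 to 5,000 cells/well, cultured one day, then exposed to compounds for 72 h at 1.25 to 40 μmol/L, five replicates per concentration. MTT absorbance read at 570 nm. IC50 from five-point dose-response curves; mean of at least three separate experiments.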

[2] = test system: BXPC-3; assay: Antiproliferative activity against human BxPC3 cells after 72 hrs by MTT assay; format: functional, cell-based; conditions: BXPC-3, 72 h; outline: as §1
[3] = biological target: Focal adhesion kinase 1 (Homo sapiens, UniProt Q05397); assay: Inhibition of recombinant human N-terminal His-tagged FAK cytoplasmic domain (393 to 698 residues) expressed in baculovirus infected sf9 cells assessed as reduction in autophosphorylation after 60 mins by ADP-Glo kinase assay
Focal adhesion kinase 1, sequence (Q05397 whole entry, the tested form may be a part): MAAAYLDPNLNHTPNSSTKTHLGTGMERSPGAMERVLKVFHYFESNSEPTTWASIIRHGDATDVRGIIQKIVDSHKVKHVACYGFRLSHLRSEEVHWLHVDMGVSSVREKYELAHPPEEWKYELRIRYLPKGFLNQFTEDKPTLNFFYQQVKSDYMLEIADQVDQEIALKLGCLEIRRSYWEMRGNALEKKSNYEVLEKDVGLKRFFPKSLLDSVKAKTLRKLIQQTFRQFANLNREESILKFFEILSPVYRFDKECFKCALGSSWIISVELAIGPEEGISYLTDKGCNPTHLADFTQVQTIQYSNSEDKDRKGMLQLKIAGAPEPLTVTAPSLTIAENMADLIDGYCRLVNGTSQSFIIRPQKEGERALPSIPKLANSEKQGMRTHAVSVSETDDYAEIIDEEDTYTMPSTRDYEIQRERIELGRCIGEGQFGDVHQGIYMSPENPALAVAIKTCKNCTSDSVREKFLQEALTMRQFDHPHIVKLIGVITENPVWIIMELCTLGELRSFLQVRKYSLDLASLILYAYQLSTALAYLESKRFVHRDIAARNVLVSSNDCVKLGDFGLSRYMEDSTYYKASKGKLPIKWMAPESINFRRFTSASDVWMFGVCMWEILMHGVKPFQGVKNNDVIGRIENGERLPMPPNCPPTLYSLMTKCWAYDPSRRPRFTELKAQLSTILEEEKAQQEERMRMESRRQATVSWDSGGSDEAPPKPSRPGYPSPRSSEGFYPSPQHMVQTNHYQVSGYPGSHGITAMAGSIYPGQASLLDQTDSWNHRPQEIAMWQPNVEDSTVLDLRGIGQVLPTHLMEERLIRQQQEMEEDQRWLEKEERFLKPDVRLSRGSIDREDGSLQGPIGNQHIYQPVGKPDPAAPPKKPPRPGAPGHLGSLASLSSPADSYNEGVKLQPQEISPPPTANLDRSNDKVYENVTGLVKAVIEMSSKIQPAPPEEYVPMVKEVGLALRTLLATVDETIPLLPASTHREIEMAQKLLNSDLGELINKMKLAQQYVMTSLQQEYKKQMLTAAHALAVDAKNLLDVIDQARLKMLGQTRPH
Outline: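 ADP-Glo luminescence assay. The kinase reaction ran in 1× kinase buffer with compound at 1 to 200 nM, for 60 min at room temperature. ADP-Glo reagent was then added to stop the reaction and deplete leftover ATP (40 min, room temperature). Detection reagent converted ADP to ATP for luciferase read-out (30 min). IC50 from curve fitting, mean ± SE of three independent experiments.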

[4] = Antiproliferative activity against human HPDE6c7 cells after 72 hrs by MTT assay; format: cell-based; conditions: HPDE6c7, 72 h; outline: as §1
[5] = test system: ASPC1; assay: Antiproliferative activity against human Aspc-1 cells after 72 hrs by MTT assay; format: functional, cell-based; conditions: ASPC1, 72 h; outline: as §1

Row | Structure (SMILES) | IC50 [1] [µM] | IC50 [2] [µM] | IC50 [3] [µM] | IC50 [5] [µM] | IC50 [4] [µM]
1 | CCOP(=O)(Cc1ccc(Nc2ncc([N+](=O)[O-])c(Nc3ccccc3C(=O)NC)n2)cc1)N1CCOCC1 (configuration not stated) | > 40 | 1.02 | 0.00569 | 6.42 | 8.11
2 | CCOP(=O)(Cc1ccc(Nc2ncc(Cl)c(Nc3ccccc3C(=O)NC)n2)cc1)OCC | 14.8 | 0.02 | 0.00425 | 3.31 | 5.44
3 | CNC(=O)c1ccccc1Nc1nc(Nc2ccc(N3CCOCC3)cc2OC)ncc1Cl | > 20 |  |  |  | 11.4

Further lines, with some results ahead:

Row | IC50 [1] [µM] | IC50 [2] [µM] | IC50 [3] [µM] | IC50 [5] [µM] | Structure (SMILES) | IC50 [4] [µM]
4 | 10.9 | 1.04 | 0.0107 | 4.93 | CCOP(=O)(CCCOc1ccc(Nc2ncc(Cl)c(Nc3ccccc3C(=O)NC)n2)cc1)OCC | 4.43
5 | 19.2 | 0.82 | 0.00501 | 15.2 | CCOP(=O)(Cc1ccc(Nc2ncc([N+](=O)[O-])c(Nc3ccccc3C(=O)NC)n2)cc1)OCC | 4.6
6 | 25.4 | 2.04 | 0.00618 | 18.3 | CCOP(=O)(CCCOc1ccc(Nc2ncc([N+](=O)[O-])c(Nc3ccccc3C(=O)NC)n2)cc1)OCC | 1.96
